UPR XBP1 act = activators of adaptive arm of unfolded protein response (XBP1); CHO-XBP1 luciferase reporter, IRE1-XBP1 UPR activation, luminescence; percent of tunicamycin response, DMSO as zero; activation, % at 20 µM; 330,000 tested, 0.33% active;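 active means versus positive control, 20 µM dose yields 30% or more activation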;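 further: 100% = tunicamycin at 10 µg/mL and 0% = DMSO only wells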
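assay system = CHO-XBP1 luciferase reporter cells | amount = 1000 cells/well | buffer or medium = F12 plus 10% FBS | compound dosing = single point, 20 µM final compound, 1% DMSO | incubation = 16-18 h cell attachment at 37 °C, then 6 h compound exposure | detection = Steady-Glo luminescence read | controls = tunicamycin 10 µg/mL and vehicle-only wells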
tim23-1 inh = growth inhibitors of tim23-1 mutant yeast | inhibition, % at 20 µM | S. cerevisiae tim23-1 growth, BacTiter-Glo luminescence, 24 h | 330,000 tested, 1.3% active;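 active means growth inhibition of the mutant yeast at or above 50%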;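 further: temperature-sensitive mutant grown at 25 °C; plate controls were DMSO-treated mutant yeast for no effect and medium wells lacking yeast for full effect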
tim10-1 inh = inhibits growth of tim10-1 mutant yeast. 330,000 tested, 2.2% active. inhibition, % at 20 µM. S. cerevisiae tim10-1 ts strain growth, BacTiter-Glo, 24 h;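 active means inhibition of at least 40%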;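 further: mutant grown at 25 °C; 0% = DMSO wells with yeast and 100% = wells holding no yeast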
TIM10 inh = inhibits growth of TIM10 yeast strain | S. cerevisiae TIM10 strain growth, BacTiter-Glo luminescence, 24 h | inhibition, % at 10 µM | 330,000 tested, 1.4% active | AID 463195;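 active means inhibition of 40% or more at the single tested concentration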;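 further: wild-type TIM10 isogenic control strain grown at permissive 25 °C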
UPR CHOP act = apoptotic UPR (CHOP) activation | CHO-CHOP luciferase reporter, luminescence; percent of tunicamycin response over DMSO baseline | activation, % at 10 µM | 330,000 tested, 0.34% active | AID 449763;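 active means at 10 µM dose, activation of 40% or more, normalized to positive control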;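 further: 100% = tunicamycin at 10 µg/mL and 0% = DMSO alone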
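Assay system: CHO cells with stable CHOP pathway luciferase reporter; Buffer or medium: F12 plus 10% serum; Times: 16-18 h cell attachment, then 6 h compound exposure, 37 °C; Signal: luciferase luminescence; Read-out basis: percent activation relative to tunicamycin control; Control set: tunicamycin high control, DMSO low control.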
tim10-1 conf = confirmation of tim10-1 mutant yeast growth inhibitors | shares compounds with tim10-1 inh | S. cerevisiae tim10-1 ts strain growth, BacTiter-Glo, 24 h | inhibition, % at 20 µM | 7,400 tested, 56% active;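 active means inhibition of yeast growth at or above a set limit in either of two repeat tests at 20 µM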;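 further: tim10-1 mutant grown at permissive 25 °C to find synthetic lethal compounds; 0% = DMSO yeast wells and 100% = medium wells without yeast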
* hit, by the source's call; / = no result given. The list is not random: actives were taken first. Their share in the collection is about 3.9%.

SMILES	UPR XBP1 act	tim23-1 inh	tim10-1 inh	TIM10 inh	UPR CHOP act	tim10-1 conf
CCOc1ccc(C(CC(=O)O)NC(=O)C(c2ccccc2)c2ccccc2)cc1OC (configuration not stated)	-3	-2	-9	0	1	/
Nc1cccc(CP(=O)(c2ccccc2)c2ccccc2)c1	0	7	-9	12	2	/
O=[N+]([O-])c1cc(/C=N\O)ccc1Oc1ccc(F)cc1	5	42	46*	15	1	20
Cc1ccc(C(=O)Nc2cccc3[nH]c(C(F)(F)F)nc23)cc1	-2	9	8	20	1	/
O=C(CN1C(=O)NC2(CCCCCC2)C1=O)NCCc1ccccc1	-1	1	-5	-8	-1	/
Cc1onc(-c2ccccc2)c1C(=O)Nc1sc2c(c1C#N)CCC2	1	33	41*	28	0	42*
Cc1ccc(OCc2cc(C(=O)N(C)Cc3cnn(-c4ccccc4C)c3)no2)cn1	0	19	27	15	2	/
CCCN(CCC)C(=O)CC(c1ccccc1)c1cc(C)ccc1O (configuration not stated)	-1	33	46*	22	-1	34*
COc1ccc2c(c1)CCc1c(C(=O)N3CCCc4ccccc43)noc1-2	3	42	45*	34	5	34*
O=C(CCC(=O)N1CCN(c2ccccn2)CC1)c1ccc(Cl)s1	2	10	-8	-16	2	/
CCCCNC(=S)N=Nc1c(O)[nH]c2ccccc12	0	44	47*	32	3	41*
c1ccc(OCc2nnc3sc(-c4cccs4)nn23)cc1	3	8	47*	21	2	16
Cc1cccc(NC(=S)NCCSc2ccc(Cl)cc2)c1	-3	28	45*	35	-2	26
CC(O)CO (configuration not stated)	-1	-14	-16	6	-1	/
Cc1cc(/C=C\c2ccc3cc(N(C)C)ccc3[n+]2C)c(C)n1-c1ccccc1	25	32	70*	29	24	50*
Cc1cc(C)nc(NS(=O)(=O)c2ccc(NC(=O)CCC3COc4ccccc4O3)cc2)n1 (configuration not stated)	0	18	8	8	-4	/
S=C(Nc1ccc(Nc2ccccc2)cc1)NC1CCCCCC1	0	6	43*	28	3	38*
O=C(NC(=S)Nc1nc2c(s1)CCCC2)c1ccc(C(=O)c2ccccc2)cc1	-1	2	10	-12	-2	/
O=C(NC(=S)Nc1ccccc1O)c1ccc(Cl)cc1Cl	-2	43	43*	12	2	27
BrC(/C=N/N1CCN(Cc2ccccc2)CC1)=C/c1ccccc1	-3	-4	-15	-2	1	/
O=C(CC1SC(=O)N(c2ccccc2)C1=O)Nc1ccccc1 (configuration not stated)	0	22	38	16	-1	/
Cc1ccc(C(=O)Nc2nc(-c3ccccc3)c(-c3ccccc3)o2)cc1	0	31	40*	25	0	18
O=C1C(Cl)=C(N2CCN(Cc3ccccc3)CC2)C(=O)N1Cc1ccccc1	-2	26	44*	28	0	14
Cc1cc2c(cc1S(=O)(=O)CCC(=O)NC1CCCCC1C)OCC(=O)N2 (configuration not stated)	8	-2	4	1	-1	/
CCCS(=O)(=O)N1CCC(C(=O)Oc2ccc(OC)cc2)CC1	-3	10	26	4	0	/
SMILES	UPR XBP1 act	tim23-1 inh	tim10-1 inh	TIM10 inh	UPR CHOP act	tim10-1 conf
COc1cc(NC(=O)c2ccccc2F)c(OC)cc1NC(=O)CN1CCOCC1	6	30	43*	14	1	25
Cc1cccc(C2=NNC(=O)C(c3ccc(Cl)cc3)C2)c1 (configuration not stated)	3	38	60*	29	-1	45*
O=C(COC(=O)Cn1[nH]c(=O)c2ccccc2c1=O)NNC(=O)c1ccc(Br)cc1	-1	-2	-9	4	-1	/
CCOC(=O)Cc1csc(NC(=S)NC(=O)C(C)(C)C)n1	1	34	41*	17	3	18
Cc1nc(NS(=O)(=O)c2cccs2)c2c3c(sc2n1)CCC3	1	43	44*	26	-2	29*
CCOc1cc(C(=O)NC(=S)Nc2cccnc2)cc(OCC)c1OCC	-1	24	43*	20	-3	18
O=C(O)CNC(=O)c1ccc(Sc2ccccc2)c([N+](=O)[O-])c1	0	26	-5	4	-1	/
CC1=NN(c2ccccc2)C(=O)/C1=C\C=C1/N(C)c2ccccc2C1(C)C	-2	-22	42*	13	-2	19
CC(C)NC(=O)NC(=O)COc1ccc(Br)cc1Br	0	45	45*	18	0	24
COc1ccc(-c2c(C)nn3c(NC4CCCC4)cc(C)nc23)cc1OC	2	42	44*	9	-2	23
Cc1cccc2[nH]c3c(N4CCC5(CC4)OCCO5)ncnc3c12	0	33	51*	22	3	32*
COc1ccccc1NC(=O)C(=O)Nc1ccc2c(c1)N(C(=O)C1CC1)CCC2	6	15	9	4	5	/
CN(C)/N=C/C=C1\CCC/C(=C\c2ccc(F)c(F)c2)C1=O	12	46	46*	30	12	48*
CC(C)CCN1CCN(Cc2cccc3cccnc23)CC1CCO (configuration not stated)	-2	7	10	-2	2	/
COc1ccccc1N1CCN(S(=O)(=O)c2ccc3c(c2)NC(=O)C(C)S3)CC1 (configuration not stated)	-4	46	43*	13	1	6
O=C(CCN1CCCCC1=O)NC1CCCc2c1cnn2-c1ccccc1F (configuration not stated)	0	-12	5	-9	-1	/
O=S(=O)(c1cccc(COc2ccc(Cl)cc2Cl)c1)N1CCOCC1	0	29	24	-13	1	/
CCC(Sc1nc2cc(OC)c(OC)cc2c(=O)n1Cc1ccco1)C(=O)NCCOC (configuration not stated)	3	7	11	12	-1	/
Nc1nc(Sc2ccc([N+](=O)[O-])cc2[N+](=O)[O-])n[nH]1	-4	11	7	4	-2	/
Cc1nn(Cc2ccc(Cl)cc2Cl)c(C)c1NC(=O)C1C2CCC(O2)C1C(=O)O (configuration not stated)	1	6	41*	-1	-2	21
CC(=O)c1ccc(NC(=O)c2sc3nc(C)c(C)c(C)c3c2N)cc1	-5	6	-9	-3	1	/
COC(=S)Nc1cccc(C(F)(F)F)c1	6	0	6	9	1	/

Screening data: PubChem BioAssay, Sanford-Burnham Center for Chemical Genomics
